ChEMBL document CHEMBL4480390, “Cink4T, a quinazolinone-based dual inhibitor of Cdk4 and tubulin polymerization, identified via ligand-based virtual screening, for efficient anticancer therapy” (Eur J Med Chem, 2019)
Calls of active or inactive are those of the source. The rule behind the calls is not given here.

Tests used:
[1] = biological target: Cyclin-dependent kinase 4/cyclin D1 (Homo sapiens) (UniProt P11802+P24385); assay: Inhibition of recombinant human N-terminal GST-tagged CDK4 (S4 to E303 residues)/Cyclin D1 (Q4 to I295 residues) expressed in sf9 cells at 10 uM using RBCTF as substrate measured after 1 hr by ADP-glo luminescence assay relative to control
[2] = biological target: Cyclin-dependent kinase 4/cyclin D1 (Homo sapiens, UniProt P11802); assay: Inhibition of recombinant human N-terminal GST-tagged CDK4 (S4 to E303 residues)/Cyclin D1 (Q4 to I295 residues) expressed in sf9 cells using RBCTF as substrate measured after 1 hr by ADP-glo luminescence assay
Sequence of Cyclin-dependent kinase 4/cyclin D1 (P11802 whole entry, the tested form may be a part): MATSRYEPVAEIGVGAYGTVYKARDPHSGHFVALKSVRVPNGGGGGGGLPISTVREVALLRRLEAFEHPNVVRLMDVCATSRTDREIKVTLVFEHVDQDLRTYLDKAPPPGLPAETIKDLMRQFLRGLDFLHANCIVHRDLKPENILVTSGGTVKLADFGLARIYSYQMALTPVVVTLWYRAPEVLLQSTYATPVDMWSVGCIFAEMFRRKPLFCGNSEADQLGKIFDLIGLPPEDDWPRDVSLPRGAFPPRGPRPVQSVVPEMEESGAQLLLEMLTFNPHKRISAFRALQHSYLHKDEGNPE
Sequence of Cyclin-dependent kinase 4/cyclin D1 (P24385 whole entry, further chain, the tested form may be a part): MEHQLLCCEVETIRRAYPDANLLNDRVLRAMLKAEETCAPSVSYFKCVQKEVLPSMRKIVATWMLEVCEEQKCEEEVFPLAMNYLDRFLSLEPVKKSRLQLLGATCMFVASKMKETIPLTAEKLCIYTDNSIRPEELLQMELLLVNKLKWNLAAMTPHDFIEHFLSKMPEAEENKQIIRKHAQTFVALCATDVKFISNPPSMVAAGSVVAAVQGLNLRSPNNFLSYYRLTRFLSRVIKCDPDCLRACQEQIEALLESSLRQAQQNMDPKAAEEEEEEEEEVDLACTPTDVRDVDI
Method in brief: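 ADP-Glo luminescence assay of Cdk4–cyclin D1 with RBCTF substrate, 200 ng enzyme, ATP 125 µM (2.5x working mix), Tris/MgCl2/BSA/DTT/MnCl2 buffer, 1 h at 21°C, then two 40-min reagent steps. IC50 from a four-parameter variable-slope sigmoidal fit of inhibition against concentration; mean ± SD from three independent experiments.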

CDK2/Cyclin A2 = CDK2/Cyclin A2 (Homo sapiens, UniProt P24941); assay: Inhibition of human full length N-terminal GST-fused CDK2 (M1 to L298 residues)/human full length Cyclin-A2 (M1 to L432 residues) expressed in Sf9 cells using histone H1 as substrate measured after 1 hr by ADP-glo luminescence assay
CDK9/cyclin T1 = CDK9/cyclin T1 (Homo sapiens, UniProt P50750); assay: Inhibition of N-terminal GST-HIS6 fusion protein tagged human full length CDK9 (M1 to F372 residues)/N-terminal HIS6-fused human Cyclin-T1 (M1 to K726 residues) expressed in Sf9 cells using RBCTF as substrate measured after 1 hr by ADP-glo luminescence assay
Sequence of CDK9/cyclin T1 (O60563 whole entry, the tested form may be a part): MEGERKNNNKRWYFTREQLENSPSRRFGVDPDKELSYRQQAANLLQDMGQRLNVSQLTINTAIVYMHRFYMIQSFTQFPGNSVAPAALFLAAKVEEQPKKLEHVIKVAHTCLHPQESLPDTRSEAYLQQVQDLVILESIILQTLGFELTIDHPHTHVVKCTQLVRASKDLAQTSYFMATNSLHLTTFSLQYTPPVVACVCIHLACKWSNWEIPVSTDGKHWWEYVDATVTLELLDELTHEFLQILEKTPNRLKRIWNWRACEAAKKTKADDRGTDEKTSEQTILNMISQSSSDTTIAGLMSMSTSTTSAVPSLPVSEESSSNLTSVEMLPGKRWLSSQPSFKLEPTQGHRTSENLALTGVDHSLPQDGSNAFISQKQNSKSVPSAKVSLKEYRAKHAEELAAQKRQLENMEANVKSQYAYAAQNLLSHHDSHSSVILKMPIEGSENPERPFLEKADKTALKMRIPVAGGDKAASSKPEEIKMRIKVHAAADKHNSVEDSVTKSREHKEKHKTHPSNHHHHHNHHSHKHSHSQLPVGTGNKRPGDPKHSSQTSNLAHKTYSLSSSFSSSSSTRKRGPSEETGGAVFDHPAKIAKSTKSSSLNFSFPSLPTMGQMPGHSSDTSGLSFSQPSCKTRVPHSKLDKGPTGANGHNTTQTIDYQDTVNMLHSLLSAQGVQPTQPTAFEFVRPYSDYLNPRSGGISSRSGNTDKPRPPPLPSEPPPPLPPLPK
Sequence of CDK9/cyclin T1 (P50750 whole entry, the tested form may be a part): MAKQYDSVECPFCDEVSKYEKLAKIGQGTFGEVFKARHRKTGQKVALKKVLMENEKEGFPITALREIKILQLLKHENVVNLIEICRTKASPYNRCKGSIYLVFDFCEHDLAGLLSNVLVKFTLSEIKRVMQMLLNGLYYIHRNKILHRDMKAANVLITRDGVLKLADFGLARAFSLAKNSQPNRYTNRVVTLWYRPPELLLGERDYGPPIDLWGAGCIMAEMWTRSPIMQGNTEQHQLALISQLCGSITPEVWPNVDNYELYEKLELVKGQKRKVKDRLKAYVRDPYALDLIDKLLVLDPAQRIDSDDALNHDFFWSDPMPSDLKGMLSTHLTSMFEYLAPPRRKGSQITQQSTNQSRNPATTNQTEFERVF

Cytochrome P450 1A1 = biological target: T1, Cytochrome P450 1A1 (Homo sapiens, UniProt P04798); assay: Inhibition of recombinant human CYP1A1 expressed in baker's yeast-derived microsomes using 7-ethoxyresorufin as substrate by fluorescence assay; type: ADME
T1 sequence (P04798 whole entry): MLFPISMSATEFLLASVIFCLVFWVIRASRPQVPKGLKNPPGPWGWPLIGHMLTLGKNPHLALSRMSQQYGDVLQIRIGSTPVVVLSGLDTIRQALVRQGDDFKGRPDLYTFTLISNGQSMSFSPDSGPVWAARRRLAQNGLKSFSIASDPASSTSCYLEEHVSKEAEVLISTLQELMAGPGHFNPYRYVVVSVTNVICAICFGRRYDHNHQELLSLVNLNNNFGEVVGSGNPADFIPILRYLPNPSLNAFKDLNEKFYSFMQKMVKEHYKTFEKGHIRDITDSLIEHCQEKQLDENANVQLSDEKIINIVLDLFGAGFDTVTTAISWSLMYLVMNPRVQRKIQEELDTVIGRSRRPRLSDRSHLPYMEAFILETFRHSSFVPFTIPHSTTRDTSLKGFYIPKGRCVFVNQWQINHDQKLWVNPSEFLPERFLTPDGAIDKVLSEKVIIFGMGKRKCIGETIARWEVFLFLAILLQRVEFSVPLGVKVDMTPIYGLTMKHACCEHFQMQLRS

Cytochrome P450 1A2 = biological target: T2, Cytochrome P450 1A2 (Homo sapiens, UniProt P05177); assay: Inhibition of recombinant human CYP1A2 expressed in baker's yeast-derived microsomes using 3-cyano-7-ethoxycoumarin as substrate by fluorescence assay; type: ADME
T2 sequence (P05177 whole entry): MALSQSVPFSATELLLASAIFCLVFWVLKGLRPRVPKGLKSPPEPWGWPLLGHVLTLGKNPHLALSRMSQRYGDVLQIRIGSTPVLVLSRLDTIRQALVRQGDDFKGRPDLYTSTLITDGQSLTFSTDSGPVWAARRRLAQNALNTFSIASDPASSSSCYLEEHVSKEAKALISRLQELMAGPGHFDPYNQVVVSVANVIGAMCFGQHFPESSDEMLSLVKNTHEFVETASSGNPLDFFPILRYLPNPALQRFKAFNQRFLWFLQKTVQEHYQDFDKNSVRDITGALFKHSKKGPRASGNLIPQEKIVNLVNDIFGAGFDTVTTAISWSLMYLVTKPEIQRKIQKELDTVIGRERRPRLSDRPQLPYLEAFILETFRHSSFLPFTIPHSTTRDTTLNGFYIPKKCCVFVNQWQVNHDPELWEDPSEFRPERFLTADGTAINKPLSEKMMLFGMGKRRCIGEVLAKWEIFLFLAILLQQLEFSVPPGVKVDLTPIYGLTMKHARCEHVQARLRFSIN

T47D [3] = assay: Cell cycle arrest in human T47D cells assessed as accumulation at G0/G1 phase at 0.75 uM treated 18 hrs post serum-starvation measured after 18 hrs in presence of fresh medium containing FBS by propidium iodide staining based flow cytometry (reference value: 60.3%); type: functional
T47D [4] = assay: Cell cycle arrest in human T47D cells assessed as increase in accumulation at S phase at 0.75 uM treated 18 hrs post serum-starvation measured after 18 hrs in presence of fresh medium containing FBS by propidium iodide staining based flow cytometry relative to control; type: functional
T47D [5] = assay: Cell cycle arrest in human T47D cells assessed as increase in accumulation at S phase at 1.5 uM treated 18 hrs post serum-starvation measured after 18 hrs in presence of fresh medium containing FBS by propidium iodide staining based flow cytometry relative to control; type: functional
Calu-1 [6] = assay: Cell cycle arrest in human Calu1 cells assessed as accumulation at G0/G1 phase at 1.8 uM treated 18 hrs post serum-starvation measured after 18 hrs in presence of fresh medium containing FBS by propidium iodide staining based flow cytometry (reference value: 69.2%); type: functional
Calu-1 [7] = assay: Cell cycle arrest in human Calu1 cells assessed as increase in accumulation at S phase at 0.9 uM treated 18 hrs post serum-starvation measured after 18 hrs in presence of fresh medium containing FBS by propidium iodide staining based flow cytometry relative to control; type: functional
A549 [8] = assay: Cell cycle arrest in human A549 cells assessed as accumulation at G0/G1 phase at 0.8 uM measured after 18 hrs by propidium iodide staining based flow cytometry (reference value: 58%); type: functional
A549 [9] = assay: Cell cycle arrest in human A549 cells assessed as accumulation at S phase at 1.6 uM measured after 18 hrs by propidium iodide staining based flow cytometry (reference value: 21%); type: functional
A549 [10] = assay: Cell cycle arrest in human A549 cells assessed as accumulation at G2/M phase at 0.8 uM measured after 18 hrs by propidium iodide staining based flow cytometry (reference value: 18%); type: functional
A549 [11] = assay: Cell cycle arrest in human A549 cells assessed as accumulation at G2/M phase at 1.6 uM measured after 18 hrs by propidium iodide staining based flow cytometry (reference value: 18%); type: functional
A549 [12] = assay: Effect on CDK1 expression in human A549 cells at 0.8 to 1.6 uM measured after 18 hrs by Western blot analysis; type: functional, cell-based
A549 [13] = assay: Cell cycle arrest in human A549 cells assessed as accumulation at S phase at 0.8 uM treated 32 hrs post mimosine addition measured after 18 hrs in presence of fresh medium by propidium iodide staining based flow cytometry (reference value: 23%); type: functional
A549 [14] = assay: Cell cycle arrest in human A549 cells assessed as accumulation at G2/M phase at 1.6 uM treated 32 hrs post mimosine addition measured after 18 hrs in presence of fresh medium by propidium iodide staining based flow cytometry (reference value: 14%); type: functional

## O=C(COc1ccc(-c2nc3ccccc3c(=O)[nH]2)cc1)Nc1cccc(Cl)c1
[1]
  inhibition: 95%
[2]
  IC50: 0.47 µM
CDK2/Cyclin A2
  IC50: > 100 µM
CDK9/cyclin T1
  IC50: > 100 µM
Cytochrome P450 1A1
  IC50: > 5 µM
Cytochrome P450 1A2
  IC50: > 5 µM
T47D [3]
  Activity: 77%
T47D [4]
  Activity: 2.13%
T47D [5]
  Activity: 5.3%
Calu-1 [6]
  Activity: 88%
Calu-1 [7]
  Activity: 0.7%
A549 [8]
  Activity: 65%
A549 [9]
  Activity: 16%
A549 [10]
  Activity: 28%
A549 [11]
  Activity: 70%
A549 [12]
  Activity: inactive
A549 [13]
  Activity: 24%
A549 [14]
  Activity: 68%
